Results published in ChEMBL document CHEMBL4376883, “Discovery and Optimization of Small Molecules Targeting the Protein-Protein Interaction of Heat Shock Protein 90 (Hsp90) and Cell Division Cycle 37 as Orally Active Inhibitors for the Treatment of Colorectal Cancer” (J Med Chem, 2020).
pIC50: −log10 of the molar value. Calls of active or inactive are those of the source. The rule behind the calls is not given here.

Tests used:
Heat shock protein HSP90 [1] = target: T1, Heat shock protein HSP90 (Homo sapiens, UniProt P07900+P08238); test: Binding affinity to recombinant […] biotinylated-HSP90 N-terminal domain (9 to 236 residues) (unknown origin) expressed in Escherichia coli BL21 (DE3) by biolayer interferometry
Outline: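 Biotinylated Hsp90 (100 µg/mL) loaded onto streptavidin sensors prewetted 10 min in PBS with 0.05% BSA and 0.01% Tween 20. Analyte binding measured at 28 °C. Double reference subtraction applied; data fitted to a 1:1 model with K_D = K_off/K_on.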

[2] = Distribution coefficient, log D of the compound at pH 7.4 by potentiometric titration method; format: physicochemical; conditions: octanol/water
Outline: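 log D at pH 7.4 measured by potentiometric titration on a Gemini Profiler.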

[3] = target: T2, Heat shock protein HSP 90-beta/Hsp90 co-chaperone Cdc37 (Homo sapiens) (UniProt P08238+Q16543); test: Inhibition of His-tagged HSP90/GST-tagged Cdc37 (unknown origin) protein-protein interaction at 100 uM measured after 1 hr by HTRF assay relative to control; format: protein-complex assay
Outline: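 His-Hsp90 and GST-Cdc37 were premixed at a final 80 nM in PBS with 200 mM KF, pH 7.4. Compound was added and the mix incubated 1 h at 37 °C, then read by HTRF. Inhibition rate was taken at 100 μM compound.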

[4] = Permeability of the compound at pH 7.4 by PAMPA; format: ADME; conditions: read-out: permeability
Outline: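 Permeability coefficient (Pe) was measured at pH 7.4 by double-sink PAMPA.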

[5] = target: T2, Heat shock protein HSP 90-beta/Hsp90 co-chaperone Cdc37 (Homo sapiens); test: Inhibition of HSP90-CDC37 protein-protein interaction in human HCT116 cells up to 1 uM measured after 12 hrs by coimmunoprecipitation-based Western blot assay; format: cell-based
Outline: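 HCT116 cells grown to ~90% confluence in 10 cm dishes, exposed to compound or DMSO for 12 h, then washed with ice-cold PBS and lysed in RIPA buffer (50 mM Tris, 150 mM NaCl, 1% NP-40, protease inhibitors, pH 7.4) for 1 h on ice. Hsp90 was immunoprecipitated with protein A/G magnetic beads over 3 h. Western blots probed Hsp90, Cdc37 and CDK4.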

Heat shock protein HSP90 [6] = target: T1, Heat shock protein HSP90; test: Inhibition of recombinant full-length HSP90 ATPase activity N-terminal domain (9 to 236 residues) (unknown origin) expressed in Escherichia coli BL21 (DE3) measured after 1 hr by ADP hunter plus assay
Heat shock protein HSP90 [7] = target: T1, Heat shock protein HSP90; test: Binding affinity to recombinant […] HSP90 N-terminal domain (9 to 236 residues) (unknown origin) expressed in Escherichia coli BL21 (DE3) assessed as change in melting temperature by SYPRO dye based thermal shift assay
Outline: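 Hsp90 N-terminal domain (10 µM) mixed with compound at 200, 100, 50 or 10 µM in 1× PBS, pH 8.0, with 6× SYPRO Orange. Heated from room temperature to 99 °C at 1 °C/min; fluorescence read at 492 nm excitation and 610 nm emission.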

HCT-116 = test: Antiproliferative activity against human HCT116 cells measured after 72 hrs by CCK8 assay; format: functional, cell-based; conditions: HCT-116, 72 h
Outline: (§1)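 Cells grown in RPMI 1640 with 10% FBS at 37 °C, 5% CO2; STR-authenticated and mycoplasma-checked. Seeded at 3000-5000 cells/well and left 24 h. Serial compound dilutions added for 72 h, with matched DMSO as control. Viability read by CCK8 kit using the standard protocol. IC50 values derived from at least three parallel experiments.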

A549 = test: Antiproliferative activity against human A549 cells measured after 72 hrs by CCK8 assay; format: functional, cell-based; conditions: A549, 72 h; outline: as §1
L02 = test: Cytotoxicity against human L02 cells measured after 72 hrs by CCK8 assay; format: functional, cell-based; conditions: L02, 72 h; outline: as §1
Heat shock protein HSP90 [8] = target: T1, Heat shock protein HSP90; test: Binding affinity to recombinant […] HSP90 N-terminal domain (9 to 236 residues) (unknown origin) expressed in Escherichia coli BL21 (DE3) by isothermal calorimetric method
Outline: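 ITC: 50 µM Hsp90 in the cell and 300 µM compound in the syringe, both in 20 mM Tris-HCl, 150 mM NaCl, pH 7.4. Nineteen injections at 180 s intervals with stirring at 1000 rpm.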

Row | logD [2] | inhibition [3] [%] | Papp [4] [×10⁻⁶ cm/s] | inhibition [5] | IC50 (Heat shock protein HSP90 [6]) [µM] | SMILES | Kd (Heat shock protein HSP90 [1]) [µM] | ΔTm (Heat shock protein HSP90 [7]) [°C] | pIC50 (HCT-116) | pIC50 (A549) | pIC50 (L02) | Kd (Heat shock protein HSP90 [8]) [µM]
1 | 4.82 | 56.3 | 65.9 |  |  | COc1cc(S(=O)(=O)Nc2ccc(Nc3ccnc(N4CCCC4)n3)cc2)c(C)cc1C | 21.1 |  |  |  |  | 
2 |  |  |  | inactive | 0.15 | CC(C)c1cc(C(=O)N2Cc3ccc(CN4CCN(C)CC4)cc3C2)c(O)cc1O [ONALESPIB] |  |  |  |  |  | 
3 | 2.01 | 64.3 | 61.5 |  | > 100 | Cc1cc(C)c(S(=O)(=O)N(CC#N)c2ccc(Nc3ccnc(N4CCNCC4)n3)cc2)c(C)c1 |  | 1.1 |  |  |  | 

Row | SMILES | logD [2] | inhibition [3] [%] | Papp [4] [×10⁻⁶ cm/s] | inhibition [5] | IC50 (Heat shock protein HSP90 [6]) [µM] | Kd (Heat shock protein HSP90 [1]) [µM] | ΔTm (Heat shock protein HSP90 [7]) [°C] | pIC50 (HCT-116) | pIC50 (A549) | pIC50 (L02) | Kd (Heat shock protein HSP90 [8]) [µM]
4 | Cc1cc(C)c(S(=O)(=O)N(CC(=O)NO)c2ccc(Nc3ccnc(N4CCNCC4)n3)cc2)c(C)c1 | 0.82 | 96.2 | 44.1 |  | > 100 | 2.66 | 1.59 | 5.40 | 4.79 | 4.66 | 5.49
